Measurements reported in PubChem BioAssay.
The source made the active and inactive calls.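 How the source made its calls, unless noted: active means compounds giving at least 50% inhibition in the cell-based MKP-3 phosphatase rescue imaging test; inactive means the rest.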

Legend:
[1] = inhibitors of TNFa-induced NFkB p65 translocation, primary screen, imaging, HUVEC, MLSMR starter and 10KST1 sets (AID 438;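 active means inhibition above 20% together with a positive visual image hit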;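 further: compound added about 3h40 before a 20 min TNFalpha stimulation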;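 on inhibition: signal is the nuclear over cytoplasmic p65 intensity ratio per well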); settings: HUVEC TNFa-induced p65 nuclear translocation; cell count: measured here: nuclei count (cytotoxicity indicator), at 2.08 µM; inhibition: at 2 µM, stronger effect = higher value, 0% TNFa-plus-vehicle, 100% no-TNFa wells
[2] = inhibitors of E-selectin induction by TNFa, primary screen, imaging, HUVEC, immunofluorescence, MLSMR starter and 10KST1 sets (AID 487;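 active means visually confirmed hit in the image check and inhibition above 20%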;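 on inhibition: signal is fraction of cell area covered by stained E-selectin grains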;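 on nuclei count: 100% = median nuclei count of all wells on the same plate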); settings: HUVEC TNFalpha-induced E-selectin immunofluorescence imaging, at 2 µM; inhibition: stronger effect = higher value; nuclei count: measured here: cell number, toxicity
[3] = DUSP6 inhibitors restoring Erk phosphorylation by chemical complementation, primary imaging in DUSP6-transfected HeLa (AID 609); settings: HeLa MKP-3 transfected, phospho-Erk imaging KS statistic, at 10 µM, cells stimulated with TPA for 15 min;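 on inhibition: phospho-Erk level distribution per well compared with pooled transfected vehicle control wells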
[4] = biological target: Dual specificity protein phosphatase 6 (Homo sapiens) (UniProt Q16828); assay: as above; settings: HeLa MKP-3 transfected, phospho-Erk imaging KS statistic; at 10 µM; stronger effect = higher value; cells stimulated with TPA for 15 min
[5] = biological target: Voltage-gated potassium channel subunit beta-2 (Rattus norvegicus) (UniProt P62483); assay: KvBeta enzyme negative modulators, primary screen, biochemical, NADPH fluorescence (AID 622;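 active means fluorescence slope higher than the sample average by over 3 SD, cut at about -0.22 in these data, passing the limit was not always enough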;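 further: slope of raw intensity against log time taken from 70 to 1610 s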); settings: recombinant KvBeta, 4-cyanobenzaldehyde reduction, at 10 µM, stronger effect = higher value
[6] = biological target: Voltage-gated potassium channel subunit beta-2 (Rattus norvegicus) (UniProt P62483); assay: KvBeta positive modulators, primary screen, biochemical, NADPH fluorescence (AID 623;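 active means NADPH fluorescence slope more negative than the mean of all samples by about 3 SD, 99.7% confidence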;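 further: fluorescence intensity change per second fitted from 20 to 320 s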); settings: Recombinant KvBeta, NADPH fluorescence decrease slope, 10 min; at 10 µM; stronger effect = lower value
[7] = biological target: Alpha-2C adrenergic receptor (Homo sapiens) (UniProt P18825); assay: modulators of alpha2C/GIRK thallium flux, primary screen, cell-based, HEK293 alpha2C/GIRK1/2 (AID 624;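 active means fluorescence slope after compound addition differing from the mean of all screened samples at 99.7% confidence, in either direction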;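 further: slope of fluorescence ratio to pre-addition baseline per second over 15 to 24 s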); settings: thallium flux BTC fluorescence, at 10 µM, actives lie on both sides
[8] = inhibitors of larval lipid processing in zebrafish, primary screen, whole organism, PED6 fluorescence, gall bladder and intestine (AID 686;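 active means a full or partial loss of lipid-probe fluorescence in the fish gall bladder, intestine or both, judged by eye; inactive means no fluorescence loss, or compound toxic to the fish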;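 further: larvae 5 to 7 days old with five fish per well; signal comes from phospholipase A2 cleavage of quenched PED6 carried via bile; overnight exposure to compound and PED6 before scoring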); settings: Zebrafish larvae PED6 lipid processing, fluorescence scoring; screened at 20 µM (by protocol)
Procedure, shortened: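 Test system – live zebrafish larvae aged 5-7 days, whole organism · Buffer or medium – E3 fish medium · Reagent – quenched phospholipase substrate PED6, 100 nM final, ingested by larvae · Doses – 20 µM single dose · Incubation – overnight compound and PED6 incubation · Technique – visual fluorescence microscopy scoring of gall bladder, gut · Read-out basis – visual per-well fluorescence inhibition score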

[9] = inhibitors of Chlamydomonas gravitaxis, primary screen, whole organism, Chlamydomonas reinhardtii, WT vs cilia-less mutant, absorbance, 96-well (AID 463189;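 active means inhibition at or above 50% relative to wild type and mutant plate controls; inactive means inhibition below 50%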;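 further: 0% = wild type cc124 cells in DMSO and 100% = ciliumless bld1 mutant cells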); settings: OD600 absorbance, 2 days, at 10 µM, stronger effect = higher value
[10] = measured here: cell density z-score
[11] = measured here: nuclear c-Myc green intensity z-score
[12] = measured here: nuclear pErk red intensity z-score, stronger effect = higher value

Sequence of Alpha-2C adrenergic receptor (Homo sapiens) (P18825 whole entry, looked up): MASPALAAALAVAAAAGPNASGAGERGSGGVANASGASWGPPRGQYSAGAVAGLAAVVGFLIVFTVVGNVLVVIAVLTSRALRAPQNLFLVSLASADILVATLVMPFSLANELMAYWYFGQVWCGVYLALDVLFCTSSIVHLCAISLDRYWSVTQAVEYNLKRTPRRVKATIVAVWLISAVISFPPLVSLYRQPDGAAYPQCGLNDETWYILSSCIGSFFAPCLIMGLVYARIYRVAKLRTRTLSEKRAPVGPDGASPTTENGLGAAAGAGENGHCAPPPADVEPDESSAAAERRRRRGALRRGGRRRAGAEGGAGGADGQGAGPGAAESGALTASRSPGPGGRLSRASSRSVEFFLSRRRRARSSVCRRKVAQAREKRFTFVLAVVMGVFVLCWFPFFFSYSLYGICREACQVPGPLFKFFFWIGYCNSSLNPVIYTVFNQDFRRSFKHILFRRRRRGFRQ
Sequence of Dual specificity protein phosphatase 6 (Homo sapiens) (Q16828 whole entry, looked up): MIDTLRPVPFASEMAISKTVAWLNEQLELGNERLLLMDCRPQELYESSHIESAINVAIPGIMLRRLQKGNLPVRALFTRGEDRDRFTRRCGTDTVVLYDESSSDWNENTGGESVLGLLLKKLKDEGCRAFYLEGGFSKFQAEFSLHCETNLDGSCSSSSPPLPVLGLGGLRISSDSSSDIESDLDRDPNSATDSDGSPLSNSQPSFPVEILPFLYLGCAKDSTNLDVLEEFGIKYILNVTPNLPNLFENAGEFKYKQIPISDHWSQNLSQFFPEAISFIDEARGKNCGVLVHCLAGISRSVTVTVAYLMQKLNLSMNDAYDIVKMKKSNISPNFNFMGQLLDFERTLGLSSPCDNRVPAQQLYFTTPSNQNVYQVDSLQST
Sequence of Voltage-gated potassium channel subunit beta-2 (Rattus norvegicus) (P62483 whole entry, looked up): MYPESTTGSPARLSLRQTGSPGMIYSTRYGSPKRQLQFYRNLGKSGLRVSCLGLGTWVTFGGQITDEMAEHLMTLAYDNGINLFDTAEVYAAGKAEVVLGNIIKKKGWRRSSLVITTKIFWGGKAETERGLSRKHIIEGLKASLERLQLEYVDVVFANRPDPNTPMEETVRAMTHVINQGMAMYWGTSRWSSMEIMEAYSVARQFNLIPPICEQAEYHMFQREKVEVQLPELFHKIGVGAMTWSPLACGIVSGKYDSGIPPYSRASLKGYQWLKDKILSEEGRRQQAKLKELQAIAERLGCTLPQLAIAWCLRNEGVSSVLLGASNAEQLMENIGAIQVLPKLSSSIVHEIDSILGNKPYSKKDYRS

Row | SMILES | cell count [1] | inhibition [1] | inhibition [2] | nuclei count [2] [%] | z-score [3, 10] | z-score [3, 11] | z-score [3, 12] | inhibition [4] | fluorescence slope [5] | NADPH fluorescence slope [6] | slope [7] | outcome [8] | inhibition [9]
1 | C=CCn1c(SCc2c(F)c(F)c(F)c(F)c2F)nc(O)cc1=O | 615 | -1.1% (inactive) | -11.1% (inactive) | 149 | 1.68 | -0.511 | 0.131 | 7.83% (inactive) | -0.502 (inactive) | -0.00012 (inactive) | 0.00491 (inactive) | inactive | 8.12% (inactive)
2 | Cc1cc(C)nc(N(C#N)CC(=O)N(c2ccccc2)C(C)C)n1 | 584 | -10.3% (inactive) | 50% (inactive) | 140 | -1.19 | -0.154 | 2.33 | -11% (inactive) | -0.345 (inactive) | -2.8e-05 (inactive) | 0.00548 (inactive) | inactive | 5.11% (inactive)
3 | Cc1nc(SCC(N)=O)[nH]c(=O)c1Cc1ccc(OC(C)C)cc1 | 585 | 5.2% (inactive) | 22.1% (inactive) | 150 | -0.515 | 0.503 | 0.0528 | 3.5% (inactive) | -0.331 (inactive) | 2.9e-05 (inactive) | 0.00497 (inactive) | inactive | -1.58% (inactive)
4 | O=C(O)c1cnn2c(C(F)(F)F)cc(-c3ccco3)nc12 | 416 | 1.3% (inactive) | -45.3% (inactive) | 96.3 | 1.16 | -0.0109 | -0.464 | 9.39% (inactive) | -0.48 (inactive) | -7.9e-05 (inactive) | 0.005 (inactive) | inactive | 17.4% (inactive)
5 | COC(=O)c1ccc(=O)n(Cc2ccco2)c1 | 300 | -2.7% (inactive) | -70.6% (inactive) | 107 | -1.23 | 1.62 | -0.83 | -6.48% (inactive) | -0.404 (inactive) | -1.8e-06 (inactive) | 0.00511 (inactive) | inactive | -14.2% (inactive)
6 | CN1C(=O)c2ccc(N(C)C)cc2C1=O | 681 | -8.8% (inactive) | 17.3% (inactive) | 175 | 0.273 | -0.466 | -0.534 | 3.66% (inactive) | -0.479 (inactive) | -6.8e-05 (inactive) | 0.00498 (inactive) | inactive | 21.8% (inactive)
7 | COc1cc(C2NC(=O)NC(C)=C2C(=O)Nc2cccc(C)c2C)cc(OC)c1OC (stereo unspecified) | 566 | -3.3% (inactive) | -47.5% (inactive) | 183 | 0.296 | 0.344 | -0.592 | -2.91% (inactive) | -0.35 (inactive) | -1.5e-05 (inactive) | 0.00551 (inactive) | inactive | -6.92% (inactive)
8 | CC1(C)CC(=O)C2=C(C1)N(Cc1ccco1)C(=O)C2(O)C(F)(F)F (stereo unspecified) | 502 | -2.4% (inactive) | -124% (inactive) | 132 | -0.0541 | -0.87 | -0.763 | -12.3% (inactive) | -0.467 (inactive) | -6.1e-05 (inactive) | 0.00641 (inactive) | inactive | 20.3% (inactive)
9 | COC(=O)c1ccn(C(=O)c2ccc(Cl)cc2)n1 | 646 | -1.4% (inactive) | -13.4% (inactive) | 147 | 1.7 | -0.283 | 1.25 | -2.91% (inactive) | -0.519 (inactive) | -4e-05 (inactive) | 0.00635 (inactive) | inactive | 6.37% (inactive)
10 | CCOC(=O)c1c(CN2CCCCC2)oc2ccc(OC)cc12 | 344 | -9.3% (inactive) | -46.9% (inactive) | 142 | 0.114 | 0.591 | 0.702 | -7.01% (inactive) | -0.416 (inactive) | -0.000135 (inactive) | 0.00729 (inactive) | inactive | 4.54% (inactive)
11 | CCOC(=O)c1cc(C)n(Cc2cccc(OC)c2OC)c1C | 502 | -9.3% (inactive) | -39.9% (inactive) | 122 | 1.01 | 0.196 | 0.00488 | 17% (inactive) | -0.496 (inactive) | -9.4e-05 (inactive) | 0.00511 (inactive) | inactive | 26.9% (inactive)
12 | Cc1c(Cl)c(C(F)(F)F)nn1CC(=O)N1CCSCC1 | 511 | -3.6% (inactive) | -110% (inactive) | 152 | -0.563 | -0.304 | 1.29 | -9.7% (inactive) | -0.555 (inactive) | -4.7e-05 (inactive) | 0.00531 (inactive) | inactive | -2.53% (inactive)
13 | Cc1nn(C)cc1CNC(=O)c1ccc(Br)o1 | 507 | -14.6% (inactive) | -66.6% (inactive) | 111 | 0.29 | 0.777 | -0.409 | 10.1% (inactive) | -0.444 (inactive) | -3.5e-08 (inactive) | 0.00689 (inactive) | inactive | 0.36% (inactive)
14 | Cc1cc(C)n(Cc2ccc(C(=O)NCCC3=CCCCC3)o2)n1 | 333 | -8% (inactive) | -28.7% (inactive) | 119 | 0.702 | 0.069 | -0.61 | 8.76% (inactive) | -0.456 (inactive) | -0.000101 (inactive) | 0.00523 (inactive) | inactive | 16.8% (inactive)
15 | O=C(Oc1ccccc1N1C(=O)CCC1=O)c1ccco1 | 545 | 4.9% (inactive) | -119% (inactive) | 118 | 0.222 | -0.0545 | 0.413 | 3.5% (inactive) | -0.557 (inactive) | -6.4e-05 (inactive) | 0.0069 (inactive) | inactive | -13.9% (inactive)
16 | COc1ccc(C2=Nn3c(nnc3-c3ccccn3)SC2)cc1 | 635 | -4.7% (inactive) | -43.3% (inactive) | 169 | 0.562 | 0.488 | -0.686 | -4.27% (inactive) | -0.427 (inactive) | -0.00018 (inactive) | 0.0069 (inactive) | inactive | 2.53% (inactive)
17 | Cc1[nH]c2ccc3c(ncn3CCC#N)c2c1C | 616 | -7.5% (inactive) | -48.6% (inactive) | 166 | -0.136 | 0.347 | 0.974 | 18.2% (inactive) | -0.5 (inactive) | -3.5e-05 (inactive) | 0.00512 (inactive) | inactive | 11.7% (inactive)
18 | CC(C)(C)n1nnc(CCc2nnn(C(C)(C)C)n2)n1 | 276 | -17.8% (inactive) | -32.2% (inactive) | 104 | 0.0896 | 1.07 | -0.74 | 10.5% (inactive) | -0.44 (inactive) | -0.000126 (inactive) | 0.00595 (inactive) | inactive | -11.8% (inactive)
19 | COc1ccccc1N(O)C1CC(=O)N(c2ccc(F)cc2)C1=O (stereo unspecified) | 304 | -7.6% (inactive) | -18.5% (inactive) | 92 | -1.81 | 1.54 | 0.452 | 13.4% (inactive) | -0.46 (inactive) | -0.000168 (inactive) | 0.00806 (inactive) | inactive | -1.02% (inactive)
20 | N#CC1=C(N)NC(SCc2ccc(Cl)cc2)=C(C#N)C12CCCCC2 | 630 | -23% (inactive) | 44.1% (inactive) | 180 | 0.0253 | -0.669 | 0.519 | 1.04% (inactive) | -0.409 (inactive) | -5.9e-05 (inactive) | 0.00372 (inactive) | inactive | 18.9% (inactive)
21 | c1cncc(Oc2cccc(Oc3cccnc3)c2)c1 | 388 | -2.6% (inactive) | -116% (inactive) | 133 | -0.336 | 0.96 | -0.973 | -2.07% (inactive) | -0.426 (inactive) | -1.4e-05 (inactive) | 0.00527 (inactive) | inactive | -16% (inactive)
22 | Cn1c(=O)c2c(nc(NCc3ccc4c(c3)OCO4)n2Cc2ccc(F)cc2)n(C)c1=O | 600 | 3.1% (inactive) | -39.4% (inactive) | 152 | -0.468 | -0.0841 | -0.555 | -2.91% (inactive) | -0.511 (inactive) | -8.9e-05 (inactive) | 0.00456 (inactive) | inactive | 2.97% (inactive)
23 | S=c1[nH]nc(-c2ccco2)n1Cc1ccccc1 | 367 | -8.2% (inactive) | -105% (inactive) | 110 | -1.5 | 1.31 | -1.88 | 11.9% (inactive) | -0.477 (inactive) | -0.000234 (inactive) | 0.00534 (inactive) | inactive | -18.5% (inactive)
24 | CC1(C)Cc2nc(N)c(C(=O)NCCO)cc2CO1 | 668 | -10.5% (inactive) | 15.2% (inactive) | 184 | -0.73 | 0.225 | 0.421 | -3.98% (inactive) | -0.476 (inactive) | -3e-05 (inactive) | 0.00417 (inactive) | inactive | 6.5% (inactive)
25 | CCN(CC)C(=O)CSC1=C(C#N)C(c2cccs2)C=C(C)N1 (stereo unspecified) | 685 | -20% (inactive) | -137% (inactive) | 171 | -0.342 | -0.599 | 1.19 | -10.6% (inactive) | -0.405 (inactive) | -4.9e-05 (inactive) | 0.00539 (inactive) | inactive | -1.96% (inactive)
26 | COC(=O)CCc1c(C)[nH]c(C(=O)OCc2ccccc2)c1C | 596 | -4.1% (inactive) | -34% (inactive) | 179 | -1.2 | -0.0699 | 0.772 | -5.89% (inactive) | -0.487 (inactive) | -0.00013 (inactive) | 0.00445 (inactive) | inactive | -0.974% (inactive)
27 | CC1CC(C(F)(F)F)n2ncnc2N1 (stereo unspecified) | 503 | -3.5% (inactive) | -41.5% (inactive) | 134 | -0.241 | 0.0915 | -0.288 | 13.2% (inactive) | -0.523 (inactive) | -4.4e-05 (inactive) | 0.00582 (inactive) | inactive | 39.7% (inactive)
